Reference: ChEMBL document CHEMBL2034820, “Discovery, synthesis, and biological evaluation of novel pyrrole derivatives as highly selective potassium-competitive acid blockers” (Bioorg Med Chem, 2012)
Active and inactive are the calls of the source. No cut-off for these calls is given here.

Key:
Rattus norvegicus [1] = assay: Inhibition of histamine-induced gastric acid secretion in Jcl:Sprague-Dawley rat at 1 mg/kg, iv administered 3 mins before histamine challenge measured after 3 hrs relative to control; type: functional; settings: Stomach
Procedure, shortened: (§1)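 Seven-week-old male SD rats, fasted 24 h with free water, anesthetized with urethane 1.2 g/kg ip and pylorus-ligated. Drug or vehicle given iv just after ligation; histamine 2HCl 30 mg/kg sc 3 min later. After 3 h, gastric contents were centrifuged and titrated to pH 7.0 with 0.1 mol/L NaOH. Total 3 h acid output compared with vehicle.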

[2] = Inhibition of H+/K+ATPase in pig gastric microsomes assessed as liberation of inorganic phosphate from ATP hydrolysis after 30 mins; parameters: species or system Sus scrofa, Stomach, Microsome
Procedure, shortened: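 Porcine gastric mucosal microsomes (Ficoll-interface fraction, stored at -80 C) in 50 mmol/L HEPES-Tris pH 6.5 with 5 mmol/L MgCl2, valinomycin, ±10 mmol/L KCl. Preincubated with compound at 37 C for 30 min, then started by adding 2 mmol/L ATP solution. Stopped with malachite green; Pi read at 620 nm. K+-dependent activity from ± K+ difference; IC50 by sigmoidal dose-response fit.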

[3] = Inhibition of Na+/K+ ATPase in pig cerebral cortex; type: tissue-based, Sus scrofa
Procedure, shortened: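 Otherwise run as the gastric H+,K+-ATPase assay: compound preincubation at 37 C for 30 min, ATP-started reaction, malachite green phosphate read-out at 620 nm.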

Rattus norvegicus [4] = assay: Inhibition of histamine-induced gastric acid secretion in Jcl:Sprague-Dawley rat at 10 mg/kg, iv administered 3 mins before histamine challenge measured after 3 hrs relative to control; type: functional; settings: Stomach; procedure, shortened: as §1
Canis familiaris [5] = assay: Inhibition of histamine-stimulated gastric acid secretion in heidenhain pouch dog at 1 mg/kg, po prestimulated with histamine 1 day before compound treatment and 1, 3, 6 and 24 hrs post compound treatment measured after 24 hrs; type: functional, organism-based; parameters: dose 1 mg/kg; settings: Canis lupus familiaris, Stomach
Procedure, shortened: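 Heidenhain pouch dogs dosed orally (0.2 mL/kg), blinded. Histamine 2HCl given sc 1 day before and at 1, 3, 6 and 24 h post-dose. Pouch juice collected over three consecutive 30 min periods and titrated to pH 7.0 with 0.1 mol/L NaOH. 90 min acid output expressed as % of the pre-dosing value.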

Canis familiaris [6] = assay: Inhibition of histamine-stimulated gastric acid secretion in heidenhain pouch dog at 1 mg/kg, po prestimulated with histamine 1 day before compound treatment and 1, 3, 6 and 24 hrs post compound treatment measured every 30 mins for 3 times; type: functional, organism-based; parameters: dose 1 mg/kg; settings: Canis lupus familiaris, Stomach
Procedure, shortened: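 Dogs dosed orally in a blinded design (0.2 mL/kg), with vehicle controls. Histamine 2HCl injected sc. Pouch gastric juice collected as three consecutive 30 min periods after each histamine dose. Volume measured, and acid titrated to pH 7.0 with 0.1 mol/L NaOH. Total 90 min acid output at each time expressed as % of pre-dosing value.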

Sus scrofa [7] = organism: Sus scrofa; assay: Competitive inhibition of H+/K+ATPase in pig gastric microsomes by Lineweaver-Burk plot analysis; settings: Stomach, Microsome
Sus scrofa [8] = organism: Sus scrofa; assay: Reversible inhibition of H+/K+ATPase in pig gastric microsomes assessed as liberation of inorganic phosphate from ATP hydrolysis at 0.1 uM incubated for 20 mins measured after compound washout; settings: Stomach, Microsome
Procedure, shortened: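 Gastric microsomes incubated with compound (1% DMSO final) at 37 C for 30 min in 50 mmol/L HEPES-Tris pH 6.5, 5 mmol/L MgCl2, 10 mmol/L KCl. Activity measured on an aliquot and on the remainder after washout (30 kDa ultrafiltration, resuspended compound-free). Reaction started with 2 mmol/L ATP, run at 37 C for 20 min; malachite green phosphate read-out; % of 1% DMSO vehicle, n = 2.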

CNCc1cc(-c2ccccc2)n(S(=O)(=O)c2ccc(C(F)(F)F)cc2)c1
inhibition in vivo at 1 mg/kg (Rattus norvegicus [1]): 73% | IC50 [2]: 110 nM

Cc1ccc(S(=O)(=O)n2cc(CN)cc2-c2ccccc2)cc1
IC50 [2]: 860 nM

CCCCc1cc(CNC)cn1S(=O)(=O)c1ccccc1
inhibition in vivo at 1 mg/kg (Rattus norvegicus [1]): -8% | IC50 [2]: 250 nM

CNCc1cc(-c2ccccc2)n(S(=O)(=O)c2ccccc2)c1C
inhibition in vivo at 1 mg/kg (Rattus norvegicus [1]): 77% | IC50 [2]: 25 nM | IC50 [3]: > 10 µM

CCCCS(=O)(=O)n1cc(CNC)cc1-c1ccccc1
IC50 [2]: 830 nM

CNCc1cc(-c2ccccc2)n(S(=O)(=O)c2ccccc2)c1
inhibition in vivo at 1 mg/kg (Rattus norvegicus [1]): 96% | IC50 [2]: 9.4 nM | IC50 [3]: > 10 µM

CNCc1cn(S(=O)(=O)c2ccccc2)c(-c2ccccc2)c1C
inhibition in vivo at 1 mg/kg (Rattus norvegicus [1]): 95% | IC50 [2]: 29 nM | IC50 [3]: > 10 µM

Cc1ccc(S(=O)(=O)n2cc(C(N)=O)cc2-c2ccccc2)cc1
IC50 [2]: > 10000 nM

CNCc1cc(-c2ccccc2)n(Cc2ccccc2)c1
inhibition in vivo at 10 mg/kg (Rattus norvegicus [4]): 84% | IC50 [2]: 510 nM

COCc1cc(-c2ccccc2)n(S(=O)(=O)c2ccc(C)cc2)c1
inhibition in vivo at 10 mg/kg (Rattus norvegicus [4]): -3% | IC50 [2]: > 10000 nM

CNCc1cc(-c2ccccc2)n(S(=O)(=O)c2ccccc2)c1Cl
inhibition in vivo at 1 mg/kg (Rattus norvegicus [1]): 49% | IC50 [2]: 40 nM | IC50 [3]: > 10 µM

CN(C)Cc1cc(-c2ccccc2)n(S(=O)(=O)c2ccc(C(F)(F)F)cc2)c1
inhibition in vivo at 10 mg/kg (Rattus norvegicus [4]): 59% | IC50 [2]: 710 nM

CNCc1cc(-c2ccccc2)n(S(=O)(=O)c2ccc(OC)cc2)c1
inhibition in vivo at 1 mg/kg (Rattus norvegicus [1]): 95% | inhibition (Canis familiaris [5]): Active | inhibition (Canis familiaris [6]): Active | IC50 [2]: 30 nM | IC50 [3]: > 10 µM

CNCc1cc(-c2ccccc2)n(C(=O)c2ccccc2)c1
IC50 [2]: > 10000 nM

CNCc1cc(C2CC2)n(S(=O)(=O)c2ccccc2)c1
IC50 [2]: 1500 nM

CNCc1cc(-c2ccccc2)n(S(C)(=O)=O)c1
inhibition in vivo at 10 mg/kg (Rattus norvegicus [4]): 27% | IC50 [2]: > 10000 nM

Cc1c(OCC(F)(F)F)ccnc1C[S+]([O-])c1nc2ccccc2[nH]1 (stereo unspecified)
inhibition (Canis familiaris [6]): Active

CCNCc1cc(-c2ccccc2)n(S(=O)(=O)c2ccc(C)cc2)c1
inhibition in vivo at 10 mg/kg (Rattus norvegicus [4]): 53% | IC50 [2]: 650 nM

CNCc1cc(-c2ccccc2)n(S(=O)(=O)c2ccc(C)cc2)c1
inhibition (Sus scrofa [7]): Active | inhibition in vivo at 1 mg/kg (Rattus norvegicus [1]): 66% | inhibition (Sus scrofa [8]): Active | IC50 [2]: 55 nM | IC50 [3]: > 10 µM

CNC(C)c1cc(-c2ccccc2)n(S(=O)(=O)c2ccc(C(F)(F)F)cc2)c1 (stereo unspecified)
inhibition in vivo at 1 mg/kg (Rattus norvegicus [1]): -4% | IC50 [2]: 2300 nM

CCNCc1cc(-c2ccc3c(c2)OCO3)n(S(=O)(=O)c2ccc(C)cc2)c1
inhibition in vivo at 10 mg/kg (Rattus norvegicus [4]): 39% | IC50 [2]: 540 nM
